According to ChEMBL document CHEMBL3297707, “Dual protonophore-chitinase inhibitors dramatically affect O. volvulus molting” (J Med Chem, 2014):
Activity calls are given as the source filed them. No cut-off for these calls is given here.

Columns and labels:
Chitinase [1] = target: T1, Chitinase (Onchocerca volvulus, UniProt Q25615); test: Inhibition of Onchocerca volvulus L3 larvae chitinase using 20 uM 4-methylumbelliferyl-N,N',N''-beta-chitotrioside as substrate after 10 mins by microplate reader analysis
T1 sequence (Q25615 whole entry): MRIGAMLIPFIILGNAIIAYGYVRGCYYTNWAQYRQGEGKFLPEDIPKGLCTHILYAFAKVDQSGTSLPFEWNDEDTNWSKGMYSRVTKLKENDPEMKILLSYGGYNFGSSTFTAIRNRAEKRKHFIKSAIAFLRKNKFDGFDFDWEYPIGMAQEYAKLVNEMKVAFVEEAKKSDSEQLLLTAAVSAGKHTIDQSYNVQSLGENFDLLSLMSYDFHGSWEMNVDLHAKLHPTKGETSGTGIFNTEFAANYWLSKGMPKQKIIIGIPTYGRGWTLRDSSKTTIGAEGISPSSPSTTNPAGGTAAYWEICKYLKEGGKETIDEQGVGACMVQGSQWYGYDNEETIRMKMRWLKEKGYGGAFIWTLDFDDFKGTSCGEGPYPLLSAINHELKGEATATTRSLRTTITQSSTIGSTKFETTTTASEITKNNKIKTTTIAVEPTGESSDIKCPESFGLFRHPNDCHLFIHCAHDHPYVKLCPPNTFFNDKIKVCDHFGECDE

HEK-293T [2] = test: Protonophoric activity in human HEK293T/17 cells assessed as mitochondrial membrane depolarization at 50 uM for 30 mins by TMRE dye based fluorescence spectrometry; format: functional, cell-based
Summary of the method: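 HEK 293T/17 cells suspended at 1–2 × 10^6/mL in 10% FBS DMEM, given 50 μM compound or DMSO for 30 min at 37 °C, then stained with TMRE (~450 nM final) for 30 min in the dark at 37 °C. After washes in 0.2% BSA/PBS, fluorescence read on a plate reader (ex 549, em 575 nm). Mean ± sd, n = 3.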

HEK-293T [3] = test: Protonophoric activity in human HEK293T/17 cells assessed as mitochondrial membrane depolarization at 50 uM for 30 mins by TMRE dye based flow cytometry; format: functional, cell-based
Summary of the method: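 Trypsinized HEK 293T/17 cells at 1–2 × 10^6/mL in 10% FBS DMEM, exposed to 50 μM compound or DMSO for 30 min at 37 °C. TMRE (~450 nM final) added for 30 min in the dark at 37 °C. Cells washed with 0.2% BSA/PBS; membrane polarization read by flow cytometry on 1–2 × 10^6 cells per sample.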

Caenorhabditis elegans [4] = test: Drug accumulation in Caenorhabditis elegans at 10 uM after 6 hrs by LC-MS analysis; format: ADME, organism-based; conditions: in vivo
Summary of the method: (§1)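 Synchronized worms grown to late L4 on E. coli OP50 at 25 °C for 40 h, washed and suspended in M9 (~5–10 worms/μL). Compound added at 10 μM (~2 nmol/mg worm) for 6 or 12 h at rt. Worms washed with 0.1% SDS, then water, and lyophilized. Extracted in cold MeOH/MeCN (1:1) with internal standard and quantified by LC-TOF MS against calibration in blank worms. Mean ± sd, n = 3, nmol/mg worm.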

Caenorhabditis elegans [5] = test: Drug accumulation in Caenorhabditis elegans at 10 uM after 12 hrs by LC-MS analysis; format: ADME, organism-based; conditions: in vivo; summary of the method: as §1
Onchocerca volvulus [6] = test: Antiparasitic activity against Onchocerca volvulus assessed as inhibition of L3 to L4 larval molting at 10 uM for 24 hrs measured until 6 days by using inverted microscopic analysis in presence of PBMC; format: functional, organism-based
Summary of the method: (§2)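 O. volvulus L3 larvae pre-incubated with compound for 24 h, then complete medium (20% heat-inactivated FCS) and normal PBMCs added; molting assessed on day 6. Combination lines use a 1:1 mix with CCCP, each at the stated concentration. Percent molting taken over 10 wells, on average 5–10 larvae per well.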

Onchocerca volvulus [7] = test: Antiparasitic activity against Onchocerca volvulus assessed as inhibition of L3 to L4 larval molting at 1 uM for 24 hrs measured until 6 days by using inverted microscopic analysis in presence of PBMC; format: functional; summary of the method: as §2
Caenorhabditis elegans [8] = test: Drug metabolism in Caenorhabditis elegans assessed as 3-iodo closantel formation after 12 hrs by LC/MS analysis; format: ADME, organism-based; conditions: in vivo
Caenorhabditis elegans [9] = test: Drug metabolism in Caenorhabditis elegans assessed as 5-iodo closantel formation after 12 hrs by LC/MS analysis; format: ADME, organism-based; conditions: in vivo
Caenorhabditis elegans [10] = test: Drug metabolism in Caenorhabditis elegans assessed as sulfated metabolite formation after 12 hrs by LC/MS analysis; format: ADME, organism-based; conditions: in vivo
Caenorhabditis elegans [11] = test: Drug metabolism in Caenorhabditis elegans assessed as glycosylated metabolite formation after 12 hrs by LC/MS analysis; format: ADME, organism-based; conditions: in vivo
Caenorhabditis elegans [12] = test: Drug metabolism in Caenorhabditis elegans assessed as glucordinated metabolite formation after 12 hrs by LC/MS analysis; format: ADME, organism-based; conditions: in vivo
Caenorhabditis elegans [13] = test: Toxicity in Caenorhabditis elegans; format: organism-based; conditions: in vivo
[14] = target: T2, Chitinase (Onchocerca volvulus) (UniProt Q25615); test: Inhibition of Onchocerca volvulus L3 larvae chitinase using 20 uM 4-methylumbelliferyl-N,N',N''-beta-chitotrioside as substrate at 10 uM after 10 mins by microplate reader analysis
T2 sequence (whole entry): T1 sequence (Q25615 whole entry)

Brugia malayi = test: Inhibition of Brugia malayi chitinase using 20 uM 4-methylumbelliferyl-N,N',N''-beta-chitotrioside as substrate at 10 uM after 10 mins by microplate reader analysis
Entamoeba histolytica = test: Inhibition of Entamoeba histolytica chitinase using 20 uM 4-methylumbelliferyl-N,N',N''-beta-chitotrioside as substrate at 10 uM after 10 mins by microplate reader analysis
Onchocerca volvulus [15] = test: Antiparasitic activity against Onchocerca volvulus assessed as inhibition of L3 to L4 larval molting at 100 uM for 24 hrs measured until 6 days by using inverted microscopic analysis in presence of PBMC; format: functional, organism-based; summary of the method: as §2
Onchocerca volvulus [16] = test: Antiparasitic activity against Onchocerca volvulus assessed as inhibition of L3 to L4 larval molting at 0.5 uM for 24 hrs measured until 6 days by using inverted microscopic analysis in presence of PBMC and 0.5 uM protonophore CCCP; format: functional, organism-based; summary of the method: as §2
Onchocerca volvulus [17] = test: Antiparasitic activity against Onchocerca volvulus assessed as inhibition of L3 to L4 larval molting at 1 uM for 24 hrs measured until 6 days by using inverted microscopic analysis in presence of PBMC and 1 uM protonophore CCCP; format: functional, organism-based; summary of the method: as §2
Onchocerca volvulus [18] = test: Antiparasitic activity against Onchocerca volvulus assessed as inhibition of L3 to L4 larval molting at 2.5 uM for 24 hrs measured until 6 days by using inverted microscopic analysis in presence of PBMC and 2.5 uM protonophore CCCP; format: functional, organism-based; summary of the method: as §2
Plasmodium falciparum = test: Inhibition of Plasmodium falciparum chitinase using 20 uM 4-methylumbelliferyl-N,N',N''-beta-chitotrioside as substrate at 10 uM after 10 mins by microplate reader analysis
Chitinase [19] = target: T1, Chitinase; test: Competitive inhibition of Onchocerca volvulus L3 larvae chitinase using 20 uM 4-methylumbelliferyl-N,N',N''-beta-chitotrioside as substrate after 10 mins by microplate reader analysis
HEK-293T [20] = test: Cytotoxicity against human HEK293T/17 cells assessed as cell viability at 1 to 10 uM for 24 hrs by MTS assay; format: cell-based
Summary of the method: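 HEK 293T/17 cells (2 × 10^4) plated and held 24 h at 37 °C, then treated at 1 and 10 μM final. MTS viability read at 0.5 and 24 h post-incubation.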

SMILES	IC50 (Chitinase [1])	Activity (HEK-293T [2])	Activity (HEK-293T [3])	Drug uptake (Caenorhabditis elegans [4])	inhibition (Onchocerca volvulus [6])	other results
O=C(Nc1ccc(Oc2cccc(Cl)c2)cc1)c1cc(I)cc(I)c1O	1.74 µM	–	–	–	–	–
COc1c(I)cc(I)cc1C(=O)Nc1ccc2ccccc2c1	0.89 µM	inactive	inactive	Active	Active	Drug uptake (Caenorhabditis elegans [5]): 1.28 nmol/mg; inhibition (Onchocerca volvulus [7]): inactive
COc1c(I)cc(I)cc1C(=O)O	–	–	–	–	inactive	–
O=C(Nc1ccc(Oc2ccc(F)cc2)cc1)c1cc(I)cc(I)c1O	1.57 µM	–	–	–	–	–
O=C(Nc1ccc(Oc2ccccc2)cc1)c1cc(I)cc(I)c1O	1.98 µM	Active	Active	–	–	–
COc1c(I)cc(I)cc1C(=O)Nc1ccc(Oc2ccccc2)cc1	1.28 µM	inactive	inactive	–	–	–
O=C(Nc1ccc(Oc2ccccc2Cl)cc1)c1cc(I)cc(I)c1O	1.2 µM	–	–	–	–	–
O=C(Nc1ccc(Oc2ccccc2)cc1)c1cc(I)cc(I)c1	1.06 µM	inactive	inactive	–	–	–
CN(C(=O)c1cc(I)cc(I)c1O)c1ccc(Oc2ccccc2)cc1	1.81 µM	–	–	–	–	–
Cc1cc(C(C#N)c2ccc(Cl)cc2)c(Cl)cc1NC(=O)c1cc(I)cc(I)c1O (stereo not given) [CLOSANTEL]	–	Active	Active	Active	–	Drug metabolism (Caenorhabditis elegans [8]): metabolite_detected; Drug metabolism (Caenorhabditis elegans [9]): metabolite_detected; Drug metabolism (Caenorhabditis elegans [10]): metabolite_notdetected; Drug metabolism (Caenorhabditis elegans [11]): metabolite_notdetected; Drug metabolism (Caenorhabditis elegans [12]): metabolite_notdetected; Activity (Caenorhabditis elegans [13]): Non-toxic
COc1c(I)cc(I)cc1C(=O)N(C)c1ccc(Oc2ccccc2)cc1	3.71 µM	inactive	inactive	–	–	–
O=C(Nc1ccc2ccccc2c1)c1cc(I)cc(I)c1	1.29 µM	inactive	inactive	–	–	–
Cc1ccc(-c2ccc(NC(=O)c3cc(I)cc(I)c3O)cc2)cc1	0.99 µM	–	–	–	–	–
O=C(Nc1ccc(Oc2ccc(Cl)cc2)cc1)c1cc(I)cc(I)c1	0.87 µM	inactive	inactive	Active	–	–
N#CC(C#N)=NNc1cccc(Cl)c1 [CARBONYL CYANIDE M-CHLOROPHENYLHYDRAZONE]	–	–	–	Active	Active	–
COc1c(I)cc(I)cc1C(=O)Nc1ccc(Oc2ccc(Cl)cc2)cc1	0.6 µM	inactive	inactive	Active	Active	inhibition [14]: Active; inhibition (Brugia malayi): inactive; inhibition (Entamoeba histolytica): inactive; inhibition (Onchocerca volvulus [7]): inactive; inhibition (Onchocerca volvulus [15]): Active; inhibition (Onchocerca volvulus [16]): inactive; inhibition (Onchocerca volvulus [17]): inactive; inhibition (Onchocerca volvulus [18]): Active; inhibition (Plasmodium falciparum): inactive
O=C(Nc1ccc(Oc2ccc(Cl)cc2)c(Cl)c1)c1cc(I)cc(I)c1O [RAFOXANIDE]	0.34 µM	Active	Active	1.55 nmol/mg	Active	inhibition [14]: Active; Ki (Chitinase [19]): 0.13 µM; inhibition (Brugia malayi): inactive; inhibition (Entamoeba histolytica): inactive; Drug uptake (Caenorhabditis elegans [5]): 1.73 nmol/mg; inhibition at 1 µM (Onchocerca volvulus [7]): 84%; Activity (HEK-293T [20]): Non-toxic
Cc1ccc(Oc2ccc(NC(=O)c3cc(I)cc(I)c3O)cc2)cc1	1.11 µM	–	–	–	–	–
O=C(Nc1ccc(-c2ccccc2)cc1)c1cc(I)cc(I)c1O	0.47 µM	–	–	Active	–	inhibition [14]: Active; inhibition (Brugia malayi): inactive; inhibition (Entamoeba histolytica): inactive; inhibition (Plasmodium falciparum): inactive
O=C(Nc1ccc(Oc2ccc(Cl)cc2)cc1)c1cc(I)cc(I)c1O	0.7 µM	Active	Active	Active	Active	inhibition [14]: Active; inhibition (Brugia malayi): inactive; inhibition (Entamoeba histolytica): inactive; inhibition at 1 µM (Onchocerca volvulus [7]): 84%; Activity (HEK-293T [20]): Non-toxic
O=C(Nc1ccc2ccccc2c1)c1cc(I)cc(I)c1O	0.94 µM	Active	Active	Active	Active	Drug uptake (Caenorhabditis elegans [5]): 1.13 nmol/mg; inhibition at 1 µM (Onchocerca volvulus [7]): 84%; Activity (HEK-293T [20]): Non-toxic
O=C(Nc1ccc(-c2ccc(Cl)cc2)cc1)c1cc(I)cc(I)c1O	0.37 µM	–	–	Active	–	inhibition [14]: Active; inhibition (Brugia malayi): inactive; inhibition (Entamoeba histolytica): inactive; inhibition (Plasmodium falciparum): inactive
